{
  "source": "ChEMBL document CHEMBL1129788",
  "about": "“Synthesis and biological activity of 3- and 5-amino derivatives of pyridine-2-carboxaldehyde thiosemicarbazone” (J Med Chem, 1996)",
  "key": {"[1]": {"system": "L1210", "assay": "Compound was tested for inhibition of L1210 cells growth in culture.", "format": "functional, cell-based", "conditions": "Mus musculus", "summary_of_the_method": "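L1210 cells seeded at 2000/well; test agents added 24 h later at various concentrations (at least five per agent). Growth read colorimetrically after adding phenazine methosulfate, with 2-3 h incubation at 37 °C and reading at 492 nm. IC50 is the concentration giving 50% growth inhibition.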"}, "[2]": {"species": "Mus musculus", "assay": "Long time survivors(out of 5) are the number of mice that survived for > 60 days relative to the total number of treated mice", "format": "functional"}, "[3]": {"system": "Mus musculus", "assay": "Average survival time includes only those mice that died prior to day 60(daily dosage 40 mg/kg)", "format": "functional"}, "[4]": {"biological_target": "T1, Ribonucleoside-diphosphate reductase subunit M2 (Homo sapiens, UniProt P31350)", "T1 sequence (P31350 whole entry)": "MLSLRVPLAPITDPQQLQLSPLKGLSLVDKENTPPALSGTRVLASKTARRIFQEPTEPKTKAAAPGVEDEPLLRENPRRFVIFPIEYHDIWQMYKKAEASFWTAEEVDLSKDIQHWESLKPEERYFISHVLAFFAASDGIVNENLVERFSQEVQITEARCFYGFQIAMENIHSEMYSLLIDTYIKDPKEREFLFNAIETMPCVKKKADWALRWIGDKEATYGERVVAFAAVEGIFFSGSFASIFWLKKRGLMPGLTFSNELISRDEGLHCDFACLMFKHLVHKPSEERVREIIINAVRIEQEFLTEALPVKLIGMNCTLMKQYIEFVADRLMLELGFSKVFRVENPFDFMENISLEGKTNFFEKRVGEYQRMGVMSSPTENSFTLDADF", "assay": "Inhibitory activity against CDP reductase.", "summary_of_the_method": "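Ribonucleoside diphosphate reductase prepared as non-heme iron and effector-binding subunits. IC50 is 50% inhibition, the mean of two separate determinations.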"}, "[5]": {"system": "Mus musculus", "assay": "T/C(100) represents the ratio of the survival time of treated to control animals x 100(daily dosage 60 mg/kg)", "format": "functional"}, "[6]": {"system": "Mus musculus", "assay": "Average change in body weight from onset to termination of therapy(daily dosage 40 mg/kg)", "format": "functional"}, "[7]": {"system": "Mus musculus", "assay": "T/C(100) represents the ratio of the survival time of treated to control animals x 100(daily dosage 80 mg/kg)", "format": "functional"}, "[8]": {"system": "Mus musculus", "assay": "Average survival time includes only those mice that died prior to day 80(daily dosage 40 mg/kg)", "format": "functional"}, "[9]": {"system": "Mus musculus", "assay": "Average survival time includes only those mice that died prior to day 60(daily dosage 40 mg/kg)"}, "[10]": {"system": "Mus musculus", "assay": "T/C(100) represents the ratio of the survival time of treated to control animals x 100(daily dosage 40 mg/kg)", "format": "functional"}, "[11]": {"system": "Mus musculus", "assay": "Average survival time includes only those mice that died prior to day 60(daily dosage 80 mg/kg)"}, "[12]": {"system": "Mus musculus", "assay": "Average survival time includes only those mice that died prior to day 60(daily dosage 60 mg/kg)"}, "[13]": {"conditions": "dose 60 mg/kg, in the assay text read “daily dosage 60 mg/kg” for “daily dosage 40 mg/kg”"}, "[14]": {"conditions": "dose 80 mg/kg, in the assay text read “daily dosage 80 mg/kg” for “daily dosage 40 mg/kg”"}},
  "data": [
    {"compound": "CNc1ccc(/C=N/N=C(/N)S)nc1", "values": [
      {"measurement": "IC50", "setting": "[1]", "value": 2.4, "unit": "µM"},
      {"measurement": "Survivors", "setting": "[2]", "value": 0},
      {"measurement": "Average survival", "setting": "[3]", "value": 17.8, "unit": "days"},
      {"measurement": "IC50", "setting": "[4]", "value": 1300, "unit": "nM"},
      {"measurement": "T/C", "setting": "[5]", "value": 223},
      {"measurement": "Weight", "setting": "[6]; [13]", "value": -4.4, "unit": "%"}
    ]},
    {"compound": "N/C(S)=N/N=C/c1ncc(N)cc1N", "values": [
      {"measurement": "IC50", "setting": "[1]", "value": 1.1, "unit": "µM"},
      {"measurement": "Survivors", "setting": "[2]", "value": 2},
      {"measurement": "Average survival", "setting": "[3]", "value": 10.8, "unit": "days"},
      {"measurement": "IC50", "setting": "[4]", "value": 9000, "unit": "nM"},
      {"measurement": "T/C", "setting": "[5]", "value": 135},
      {"measurement": "Weight", "setting": "[6]; [13]", "value": -17.1, "unit": "%"}
    ]},
    {"compound": "NCc1ccc(/C=N/N=C(/N)S)nc1", "values": [
      {"measurement": "T/C", "setting": "[7]", "value": 168},
      {"measurement": "IC50", "setting": "[1]", "value": 2.1, "unit": "µM"},
      {"measurement": "Survivors", "setting": "[2]", "value": 1},
      {"measurement": "IC50", "setting": "[4]", "value": 2500, "unit": "nM"},
      {"measurement": "Average survival", "setting": "[8]", "value": 13.4, "unit": "days"},
      {"measurement": "Weight", "setting": "[6]; [14]", "value": -2.4, "unit": "%"}
    ]},
    {"compound": "CCCCNc1ccc(/C=N/N=C(/N)S)nc1", "values": [
      {"measurement": "IC50", "setting": "[1]", "value": 7.8, "unit": "µM"},
      {"measurement": "Survivors", "setting": "[2]", "value": 0},
      {"measurement": "IC50", "setting": "[4]", "value": 2500, "unit": "nM"},
      {"measurement": "Average survival", "setting": "[9]", "value": 9.2, "unit": "days"},
      {"measurement": "T/C", "setting": "[10]", "value": 115},
      {"measurement": "Weight", "setting": "[6]; dose 40 mg/kg", "value": -4, "unit": "%"}
    ]},
    {"compound": "C=CCNc1cccnc1/C=N/N=C(/N)S", "values": [
      {"measurement": "T/C", "setting": "[7]", "value": 126},
      {"measurement": "IC50", "setting": "[1]", "value": "> 10", "unit": "µM"},
      {"measurement": "Average survival", "setting": "[11]", "value": 10.1, "unit": "days"},
      {"measurement": "Survivors", "setting": "[2]", "value": 0},
      {"measurement": "IC50", "setting": "[4]", "value": 1700, "unit": "nM"},
      {"measurement": "Weight", "setting": "[6]; [14]", "value": -2.6, "unit": "%"}
    ]},
    {"compound": "N/C(S)=N/N=C/c1cc(CN2CCOCC2)c(N)cn1", "values": [
      {"measurement": "IC50", "setting": "[1]", "value": "> 10", "unit": "µM"},
      {"measurement": "Survivors", "setting": "[2]", "value": 0},
      {"measurement": "IC50", "setting": "[4]", "value": 11000, "unit": "nM"},
      {"measurement": "Average survival", "setting": "[9]", "value": 10, "unit": "days"},
      {"measurement": "T/C", "setting": "[10]", "value": 125},
      {"measurement": "Weight", "setting": "[6]; dose 40 mg/kg", "value": -3.5, "unit": "%"}
    ]},
    {"compound": "C=CCNc1ccc(/C=N/N=C(/N)S)nc1", "values": [
      {"measurement": "IC50", "setting": "[1]", "value": 4.4, "unit": "µM"},
      {"measurement": "Survivors", "setting": "[2]", "value": 0},
      {"measurement": "Average survival", "setting": "[3]", "value": 17.2, "unit": "days"},
      {"measurement": "IC50", "setting": "[4]", "value": 1400, "unit": "nM"},
      {"measurement": "T/C", "setting": "[5]", "value": 215}
    ]},
    {"compound": "CCNc1ccc(/C=N/N=C(/N)S)nc1", "values": [
      {"measurement": "T/C", "setting": "[7]", "value": 204},
      {"measurement": "IC50", "setting": "[1]", "value": 3.4, "unit": "µM"},
      {"measurement": "Average survival", "setting": "[11]", "value": 16.3, "unit": "days"},
      {"measurement": "Survivors", "setting": "[2]", "value": 0},
      {"measurement": "IC50", "setting": "[4]", "value": 1000, "unit": "nM"},
      {"measurement": "Weight", "setting": "[6]; [14]", "value": -3.4, "unit": "%"}
    ]},
    {"compound": "CCCNc1ccc(/C=N/N=C(/N)S)nc1", "values": [
      {"measurement": "Average survival", "setting": "[12]", "value": 11.7, "unit": "days"},
      {"measurement": "IC50", "setting": "[1]", "value": 5.1, "unit": "µM"},
      {"measurement": "Survivors", "setting": "[2]", "value": 0},
      {"measurement": "IC50", "setting": "[4]", "value": 1400, "unit": "nM"},
      {"measurement": "T/C", "setting": "[5]", "value": 146},
      {"measurement": "Weight", "setting": "[6]; [13]", "value": -5.2, "unit": "%"}
    ]},
    {"compound": "CNc1cccnc1/C=N/N=C(/N)S", "values": [
      {"measurement": "IC50", "setting": "[1]", "value": 1.5, "unit": "µM"},
      {"measurement": "Survivors", "setting": "[2]", "value": 0},
      {"measurement": "IC50", "setting": "[4]", "value": 1000, "unit": "nM"},
      {"measurement": "Average survival", "setting": "[9]", "value": 11.8, "unit": "days"},
      {"measurement": "T/C", "setting": "[10]", "value": 148},
      {"measurement": "Weight", "setting": "[6]; dose 40 mg/kg", "value": -2.9, "unit": "%"}
    ]}
  ]
}
